Activity calls are given as the source filed them. The rule behind the calls is not given here.
Key:
L6 [1] = assay: Increase in 2-[3H]-deoxyglucose uptake in rat L6 cells at 10 uM after 16 hrs by scintillation counting analysis (reference value: 0%); type: functional
3T3-L1 = assay: Potentiation of insulin-stimulated 2-[3H]-deoxyglucose uptake in mouse 3T3L1 cells at 10 uM treated for 16 hrs followed by incubation for 3 hrs in serum free medium and insulin stimulation for 20 mins by scintillation counting analysis; type: functional, cell-based
Outline: (§1)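 Cells (L6 myotubes, 3T3-L1 adipocytes or HepG2 hepatic cells) treated with compound (10 µM) for 16 h, last 3 h serum-free, with or without insulin (100 nM, 20 min) before glucose uptake. Reported as fold stimulation over basal control; mean ± SE of three independent experiments, each in triplicate.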

[2] = molecular target: T1, Solute carrier family 2, facilitated glucose transporter member 4 (Rattus norvegicus) (UniProt P19357); assay: Induction of GLUT4 translocation to cell surface in rat L6-GLUT4myc cells at 10 uM treated for 16 hrs followed by incubation for 3 hrs in serum free medium and insulin stimulation for 20 mins; type: cell-based
T1 sequence (whole entry): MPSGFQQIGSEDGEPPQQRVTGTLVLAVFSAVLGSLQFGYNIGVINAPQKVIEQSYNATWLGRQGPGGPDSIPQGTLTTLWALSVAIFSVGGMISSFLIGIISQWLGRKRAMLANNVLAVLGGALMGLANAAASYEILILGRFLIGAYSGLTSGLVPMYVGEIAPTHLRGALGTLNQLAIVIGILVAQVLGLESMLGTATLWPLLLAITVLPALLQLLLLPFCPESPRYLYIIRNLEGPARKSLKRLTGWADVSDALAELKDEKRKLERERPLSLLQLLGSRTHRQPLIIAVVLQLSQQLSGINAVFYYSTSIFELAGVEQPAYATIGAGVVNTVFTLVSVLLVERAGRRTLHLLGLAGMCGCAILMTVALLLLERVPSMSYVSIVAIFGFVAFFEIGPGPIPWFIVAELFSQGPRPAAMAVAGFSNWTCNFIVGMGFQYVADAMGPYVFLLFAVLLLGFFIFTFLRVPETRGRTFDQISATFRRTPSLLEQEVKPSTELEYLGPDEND
Outline: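 L6-GLUT4myc myotubes given compound (10 µM) for 16 h, the final 3 h in serum-free medium; a subset stimulated with insulin (100 nM) for 20 min before measuring surface GLUT4myc. Fold over basal control; mean ± SE, three independent experiments in triplicate.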

HepG2 = assay: Potentiation of insulin-stimulated 2-[3H]-deoxyglucose uptake in human HepG2 cells at 10 uM treated for 16 hrs followed by incubation for 3 hrs in serum free medium and insulin stimulation for 20 mins by scintillation counting analysis; type: functional, cell-based; outline: as §1
L6 [3] = assay: Increase in 2-[3H]-deoxyglucose uptake in rat L6 cells after 16 hrs by scintillation counting analysis; type: functional, cell-based
Outline: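 Dose–response in L6 myotubes: vehicle (DMSO) or compound at 5, 10, 25 µM for 16 h before glucose uptake measurement; rosiglitazone 10 µM as positive control. Expressed as fold stimulation over control; mean ± SE of three independent experiments, each in triplicate.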

L6 [4] = assay: Potentiation of insulin-stimulated 2-[3H]-deoxyglucose uptake in rat L6 cells at 10 uM treated for 16 hrs followed by incubation for 3 hrs in serum free medium and insulin stimulation for 20 mins by scintillation counting analysis; type: functional, cell-based; outline: as §1
[5] = molecular target: 5'-AMP-activated protein kinase catalytic subunit alpha-1 (Rattus norvegicus) (UniProt P54645); assay: Effect on AMPK-alpha phosphorylation at Thr-172 residue in rat L6 cells at 10 uM after 16 hrs by immunoblot analysis; type: cell-based
Outline: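 L6 myotubes exposed to compound (10 µM) for 16 h, then lysed; western blot for phospho-AMPK (Thr-172), quantified by densitometry relative to total AMPK. Mean ± SEM of three independent experiments.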

L6 [6] = assay: Increase in 2-[3H]-deoxyglucose uptake in rat L6 cells at 10 uM after 16 hrs by scintillation counting analysis relative to lupeol; type: functional
[7] = molecular target: Insulin receptor (Rattus norvegicus) (UniProt P15127); assay: Effect on IR-beta phosphorylation in rat L6 cells at 10 uM treated for 16 hrs followed by incubation for 3 hrs in serum free medium and insulin stimulation for 20 mins by Western blot analysis; type: cell-based
Outline: (§2)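 L6 myotubes were exposed to compound (10 μM) for 16 h, serum-free for the last 3 h. One subset then received insulin (100 nM) for 20 min. Cells were lysed and equal protein amounts were western blotted. Densitometry gave pIRβ/IRβ, pIRS-1/IRS-1 and pAKT/AKT ratios. Three independent experiments, mean SEM.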

L6 [8] = assay: Potentiation of insulin-stimulated 2-[3H]-deoxyglucose uptake in rat L6 cells at 10 uM treated for 16 hrs followed by incubation for 3 hrs in serum free medium and insulin stimulation for 20 mins by scintillation counting analysis in presence of PI3K inhibitor wortmannin; type: functional, cell-based
Outline: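 L6 myotubes were given compound (10 μM) for 16 h, with or without wortmannin (50 nM). Insulin treatment followed, then glucose uptake was measured. Values are expressed as fold stimulation over basal control.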

[9] = molecular target: T2, Insulin receptor substrate 1 (Rattus norvegicus) (UniProt P35570); assay: Increase in IRS-1-mediated Akt phosphorylation in rat L6 cells at 10 uM treated for 16 hrs followed by incubation for 3 hrs in serum free medium and insulin stimulation for 20 mins by Western blot analysis; type: cell-based; outline: as §2
T2 sequence (whole entry): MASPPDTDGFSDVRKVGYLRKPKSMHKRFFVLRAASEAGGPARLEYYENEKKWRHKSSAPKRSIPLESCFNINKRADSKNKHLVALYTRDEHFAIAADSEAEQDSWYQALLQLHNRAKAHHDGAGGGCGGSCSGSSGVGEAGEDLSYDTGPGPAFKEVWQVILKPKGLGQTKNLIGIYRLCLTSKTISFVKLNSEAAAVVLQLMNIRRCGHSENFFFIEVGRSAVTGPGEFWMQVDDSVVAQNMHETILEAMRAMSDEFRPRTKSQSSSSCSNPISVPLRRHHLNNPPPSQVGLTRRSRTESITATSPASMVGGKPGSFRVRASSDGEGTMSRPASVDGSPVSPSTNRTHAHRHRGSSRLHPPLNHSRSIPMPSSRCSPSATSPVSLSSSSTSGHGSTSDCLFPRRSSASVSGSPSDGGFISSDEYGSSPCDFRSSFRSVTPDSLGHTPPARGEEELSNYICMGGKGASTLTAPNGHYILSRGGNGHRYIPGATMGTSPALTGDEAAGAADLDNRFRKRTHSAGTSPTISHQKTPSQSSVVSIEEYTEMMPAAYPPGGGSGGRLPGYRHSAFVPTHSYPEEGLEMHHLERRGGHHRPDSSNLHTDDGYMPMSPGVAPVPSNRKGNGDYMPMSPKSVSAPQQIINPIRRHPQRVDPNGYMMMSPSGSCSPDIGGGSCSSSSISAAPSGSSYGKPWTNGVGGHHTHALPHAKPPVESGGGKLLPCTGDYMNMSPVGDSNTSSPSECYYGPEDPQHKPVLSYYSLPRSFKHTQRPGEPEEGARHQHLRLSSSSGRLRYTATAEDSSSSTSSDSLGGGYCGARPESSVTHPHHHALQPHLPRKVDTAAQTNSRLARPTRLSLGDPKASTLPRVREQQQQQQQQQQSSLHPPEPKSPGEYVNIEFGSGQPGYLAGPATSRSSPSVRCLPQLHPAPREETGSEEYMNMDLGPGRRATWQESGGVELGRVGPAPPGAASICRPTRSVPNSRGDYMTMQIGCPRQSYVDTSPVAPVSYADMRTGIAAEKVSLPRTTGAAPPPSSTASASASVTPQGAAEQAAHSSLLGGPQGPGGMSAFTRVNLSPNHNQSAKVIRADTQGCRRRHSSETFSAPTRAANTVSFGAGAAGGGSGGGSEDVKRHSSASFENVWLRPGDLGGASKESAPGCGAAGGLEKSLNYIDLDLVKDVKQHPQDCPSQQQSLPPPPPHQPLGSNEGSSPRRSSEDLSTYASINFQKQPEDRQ

[10] = molecular target: T2, Insulin receptor substrate 1 (Rattus norvegicus); assay: Increase in IRS-1 phosphorylation in rat L6 cells at 10 uM treated for 16 hrs followed by incubation for 3 hrs in serum free medium and insulin stimulation for 20 mins by Western blot analysis; type: cell-based; outline: as §2

Chain of 5'-AMP-activated protein kinase catalytic subunit alpha-1 (Rattus norvegicus) (P54645 whole entry): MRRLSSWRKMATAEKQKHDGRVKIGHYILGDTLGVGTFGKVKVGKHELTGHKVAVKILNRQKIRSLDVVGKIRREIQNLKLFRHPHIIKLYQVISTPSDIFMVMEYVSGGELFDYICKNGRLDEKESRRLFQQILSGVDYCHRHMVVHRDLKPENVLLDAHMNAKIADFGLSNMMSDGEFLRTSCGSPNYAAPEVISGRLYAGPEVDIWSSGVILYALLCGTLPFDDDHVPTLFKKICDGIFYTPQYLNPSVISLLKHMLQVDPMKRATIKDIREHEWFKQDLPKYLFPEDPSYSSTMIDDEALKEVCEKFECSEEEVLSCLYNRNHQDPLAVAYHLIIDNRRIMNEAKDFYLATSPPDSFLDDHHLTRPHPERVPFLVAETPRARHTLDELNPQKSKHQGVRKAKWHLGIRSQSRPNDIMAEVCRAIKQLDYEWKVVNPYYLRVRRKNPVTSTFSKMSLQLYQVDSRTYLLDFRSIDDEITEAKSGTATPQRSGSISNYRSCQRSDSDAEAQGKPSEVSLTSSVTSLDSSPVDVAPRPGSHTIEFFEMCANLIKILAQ
Chain of Insulin receptor (Rattus norvegicus) (P15127 27-759 limits assumed): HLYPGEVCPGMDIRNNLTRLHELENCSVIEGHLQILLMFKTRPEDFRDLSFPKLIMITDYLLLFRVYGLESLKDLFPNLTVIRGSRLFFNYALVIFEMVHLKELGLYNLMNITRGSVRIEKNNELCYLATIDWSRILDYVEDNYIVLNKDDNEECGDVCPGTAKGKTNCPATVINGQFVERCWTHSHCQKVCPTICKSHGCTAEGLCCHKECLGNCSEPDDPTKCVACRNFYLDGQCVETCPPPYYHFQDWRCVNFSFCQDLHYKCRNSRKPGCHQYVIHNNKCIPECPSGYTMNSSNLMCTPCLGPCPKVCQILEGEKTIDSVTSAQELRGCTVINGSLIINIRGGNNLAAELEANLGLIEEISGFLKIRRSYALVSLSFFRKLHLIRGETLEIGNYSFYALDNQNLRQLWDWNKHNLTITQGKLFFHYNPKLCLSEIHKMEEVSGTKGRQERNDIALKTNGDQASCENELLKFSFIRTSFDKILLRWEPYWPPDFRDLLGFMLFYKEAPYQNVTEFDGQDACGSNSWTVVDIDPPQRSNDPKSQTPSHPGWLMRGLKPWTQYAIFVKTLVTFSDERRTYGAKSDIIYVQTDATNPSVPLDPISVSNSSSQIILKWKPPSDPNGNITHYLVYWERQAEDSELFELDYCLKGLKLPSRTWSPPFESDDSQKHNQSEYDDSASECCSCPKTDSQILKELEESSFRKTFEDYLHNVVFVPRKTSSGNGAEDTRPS
Chain of Insulin receptor (Rattus norvegicus) (P15127 764-1383 limits assumed): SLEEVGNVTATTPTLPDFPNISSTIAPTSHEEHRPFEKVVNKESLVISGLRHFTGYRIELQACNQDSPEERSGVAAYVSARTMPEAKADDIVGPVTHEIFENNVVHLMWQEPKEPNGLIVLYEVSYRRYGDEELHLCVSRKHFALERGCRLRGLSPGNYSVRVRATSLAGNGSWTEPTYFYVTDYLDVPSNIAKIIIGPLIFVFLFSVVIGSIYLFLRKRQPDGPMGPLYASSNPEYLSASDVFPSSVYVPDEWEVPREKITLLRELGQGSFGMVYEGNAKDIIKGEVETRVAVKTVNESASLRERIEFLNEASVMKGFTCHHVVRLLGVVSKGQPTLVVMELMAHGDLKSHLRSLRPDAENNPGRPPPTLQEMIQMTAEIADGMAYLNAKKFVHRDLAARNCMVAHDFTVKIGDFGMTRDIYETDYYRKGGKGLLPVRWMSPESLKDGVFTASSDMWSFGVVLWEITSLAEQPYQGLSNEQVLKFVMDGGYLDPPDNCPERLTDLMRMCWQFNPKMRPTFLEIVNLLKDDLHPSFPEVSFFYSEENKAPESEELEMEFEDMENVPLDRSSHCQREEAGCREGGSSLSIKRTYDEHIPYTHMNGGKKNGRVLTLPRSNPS

`CC1(C)[C@@H](OC(=O)CCc2ccc(Cl)cc2)CC[C@]2(C)[C@H]3CC[C@@H]4[C@H]5[C@H]([C@H]6C=NN(C(=O)CCc7ccc(Cl)cc7)C6)CC[C@]5(C)CC[C@@]4(C)[C@]3(C)CC[C@@H]12` was tested, and the Activity (L6 [1]) was 2.8%.

`C=CCOCC(=C)[C@@H]1CC[C@]2(C)CC[C@]3(C)[C@H](CC[C@@H]4[C@@]5(C)CC[C@H](OC(C)=O)C(C)(C)[C@@H]5CC[C@]43C)[C@@H]12` was tested, and the Activity (L6 [1]) was 8.5%.

Compound `C=C(C)[C@@H]1CC[C@]2(C)CC[C@]3(C)[C@H](CC[C@@H]4[C@@]5(C)CC[C@H](O)C(C)(C)[C@@H]5CC[C@]43C)[C@@H]12` [LUPEOL] has an Activity (L6 [1]) of 26.8%.

`C=CC1=COC[C@@H]1[C@@H]1CC[C@]2(C)CC[C@]3(C)[C@H](CC[C@@H]4[C@@]5(C)CC[C@H](OC(C)=O)C(C)(C)[C@@H]5CC[C@]43C)[C@@H]12` gave an Activity (L6 [1]) of 2.1%.

With `CC(=O)O[C@H]1CC[C@]2(C)[C@H]3CC[C@@H]4[C@H]5[C@H]([C@@H]6C=COC6)CC[C@]5(C)CC[C@@]4(C)[C@]3(C)CC[C@H]2C1(C)C` the Activity (L6 [1]) was 3.6%.

For `C=C(C=O)[C@@H]1CC[C@]2(C)CC[C@]3(C)[C@H](CC[C@@H]4[C@@]5(C)CC[C@H](OC(=O)/C=C/c6ccccc6)C(C)(C)[C@@H]5CC[C@]43C)[C@@H]12`, the Activity (3T3-L1) was “Active”, the Activity (L6 [1]) was 98.3% and the Activity [2] was “Active”. The Activity (HepG2) was “Active”, the Activity (L6 [3]) was “Dose-dependent effect” and the EC50 (L6 [3]) was 6.2 µM. For the same compound, the Activity (L6 [4]) was “Active” and the Activity [5] was “inactive”.

Work on `CC(C)C(Br)C(=O)O[C@H]1CC[C@]2(C)[C@H]3CC[C@@H]4[C@H]5[C@H]([C@H]6C=NN(C(=O)C(Br)C(C)C)C6)CC[C@]5(C)CC[C@@]4(C)[C@]3(C)CC[C@H]2C1(C)C` (stereo partly specified) yielded an Activity (L6 [1]) of 8.4%.

Compound `C=C(C=O)[C@@H]1CC[C@]2(C)CC[C@]3(C)[C@H](CC[C@@H]4[C@@]5(C)CC[C@H](OC(=O)C(Br)C(C)C)C(C)(C)[C@@H]5CC[C@]43C)[C@@H]12` (stereo partly specified) has an Activity (L6 [1]) of 3.1%.

Work on `CN(CCOc1ccc(CC2SC(=O)NC2=O)cc1)c1ccccn1` (stereo unspecified) [ROSIGLITAZONE] yielded an Activity (L6 [1]) of 112.4% and an EC50 (L6 [3]) of 4.8 µM.

`CC1(C)[C@@H](O)CC[C@]2(C)[C@H]3CC[C@@H]4[C@H]5[C@H]([C@@H](C=O)C(O)c6ccccc6)CC[C@]5(C)CC[C@@]4(C)[C@]3(C)CC[C@@H]12` (stereo partly specified) gave an Activity (L6 [1]) of 6.4%.

In the case of `C=C(C=O)[C@@H]1CC[C@]2(C)CC[C@]3(C)[C@H](CC[C@@H]4[C@@]5(C)CC[C@H](OC(C)=O)C(C)(C)[C@@H]5CC[C@]43C)[C@@H]12`, the Activity (3T3-L1) is reported as “Active”, the Activity (L6 [1]) is reported as 114.1% and the “fold change (FC)” value (L6 [6]) is reported as 4.5. For the same compound, the Activity [2] was “Active”, the Activity (HepG2) was “Active” and the Activity (L6 [3]) was “Dose-dependent effect”. For the same compound, the EC50 (L6 [3]) was 5.2 µM, the Activity (L6 [4]) was “Active” and the Activity [5] was “inactive”.

`C=C(C=O)[C@@H]1CC[C@]2(C)CC[C@]3(C)[C@H](CC[C@@H]4[C@@]5(C)CC[C@H](O)C(C)(C)[C@@H]5CC[C@]43C)[C@@H]12` was tested, and the Activity (3T3-L1) was “Active”, the Activity [7] was “inactive” and the Activity (L6 [8]) was “inactive”. The Activity (L6 [1]) was 173.1%, the Activity [9] was “Active” and the Activity [10] was “Active”. The Activity [2] was “Active”, the Activity (HepG2) was “Active” and the Activity (L6 [3]) was “Dose-dependent effect”. For the same compound, the EC50 (L6 [3]) was 4.2 µM, the Activity (L6 [4]) was “Active” and the Activity [5] was “inactive”.

Work on `CC1(C)[C@@H](O)CC[C@]2(C)[C@H]3CC[C@@H]4[C@H]5[C@H]([C@H]6C=NOC6c6ccccc6)CC[C@]5(C)CC[C@@]4(C)[C@]3(C)CC[C@@H]12` (stereo partly specified) yielded an Activity (L6 [1]) of 13.2%.

`C#CCOCC(=C)[C@@H]1CC[C@]2(C)CC[C@]3(C)[C@H](CC[C@@H]4[C@@]5(C)CC[C@H](OC(C)=O)C(C)(C)[C@@H]5CC[C@]43C)[C@@H]12` showed an Activity (L6 [1]) of 19.2%.

Compound `C=C(C=O)[C@@H]1CC[C@]2(C)CC[C@]3(C)[C@H](CC[C@@H]4[C@@]5(C)CC[C@H](OC(=O)CCc6ccc(Cl)cc6)C(C)(C)[C@@H]5CC[C@]43C)[C@@H]12` has an Activity (L6 [1]) of 0.5%.

Work on `C=C(CO)[C@@H]1CC[C@]2(C)CC[C@]3(C)[C@H](CC[C@@H]4[C@@]5(C)CC[C@H](OC(C)=O)C(C)(C)[C@@H]5CC[C@]43C)[C@@H]12` yielded an Activity (L6 [1]) of 22.2%.

`CC1(C)[C@@H](O)CC[C@]2(C)[C@H]3CC[C@@H]4[C@H]5[C@H]([C@H]6C=NNC6)CC[C@]5(C)CC[C@@]4(C)[C@]3(C)CC[C@@H]12` was tested, and the Activity (L6 [1]) was 16.1%.

For `CC1(C)[C@@H](OC(=O)/C=C/c2ccccc2)CC[C@]2(C)[C@H]3CC[C@@H]4[C@H]5[C@H](C6C=NN(C(=O)/C=C/c7ccccc7)C6)CC[C@]5(C)CC[C@@]4(C)[C@]3(C)CC[C@@H]12` (stereo partly specified), the Activity (3T3-L1) was “Active”, the Activity [7] was “inactive” and the Activity (L6 [8]) was “inactive”. For the same compound, the Activity (L6 [1]) was 107.3%, the Activity [9] was “Active” and the Activity [10] was “Active”. For the same compound, the Activity [2] was “Active”, the Activity (HepG2) was “Active” and the Activity (L6 [3]) was “Dose-dependent effect”. The EC50 (L6 [3]) was 4.9 µM, the Activity (L6 [4]) was “Active” and the Activity [5] was “inactive”.
